Measured values published in ChEMBL document CHEMBL1135477, “Antifungal agents. 10. New derivatives of 1-[(aryl)[4-aryl-1H-pyrrol-3-yl]methyl]-1H-imidazole, synthesis, anti-candida activity, and quantitative structure-analysis relationship studies” (J Med Chem, 2002).
Converted amounts (≈) assume the structure as drawn.

Legend:
Type in all cases: functional
[1] = system: Candida albicans; assay: IIn vitro antifungal activity against 40 strains of Candida albicans at pH 7.2; minimum inhibitory concentration (range is from 2 to 64)
Outline: (§1)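 Broth serial-dilution MIC against 40 clinical C. albicans isolates from hospitalized patients, grown in Sabouraud broth at pH 7.2 or 5.8. Cells were pre-grown 18 h at 37 °C, inoculated at 10³/mL, and read at 24 h, 37 °C. Doubling dilutions ran 0.25–256 μg/mL from a DMSO/water solution. MIC was the lowest concentration with no visible growth against a DMSO/water blank.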

[2] = system: Candida; assay: Tested In vitro for antifungal activity against Candida species. at pH 7.2; (percent of resistant species at 256 ug/mL)
Outline: (§2)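 Broth serial-dilution test in Sabouraud broth at pH 7.2 or 5.8, against 3 fresh clinical non-albicans isolates (two C. glabrata, one C. krusei). Inocula were 10³/mL, pre-grown 18 h at 37 °C. Compound was twofold-diluted over 0.25–256 µg/mL and read at 24 h, 37 °C for visible growth.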

[3] = system: Candida; assay: Tested in vitro for antifungal activity against Candida species. at pH 5.8 (percent of resistant species at 256 ug/mL); outline: as §2
[4] = system: Candida albicans; assay: In vitro antifungal activity against 40 strains of Candida albicans at pH 5.8; outline: as §1
[5] = molecular target: Lanosterol 14-alpha demethylase (Candida albicans (strain SC5314 / ATCC MYA-2876) (Yeast), UniProt P10613); assay: Anticandida activity- (MIC90 compound) / (MIC90 bifonazole)
Lanosterol 14-alpha demethylase, sequence (P10613 whole entry): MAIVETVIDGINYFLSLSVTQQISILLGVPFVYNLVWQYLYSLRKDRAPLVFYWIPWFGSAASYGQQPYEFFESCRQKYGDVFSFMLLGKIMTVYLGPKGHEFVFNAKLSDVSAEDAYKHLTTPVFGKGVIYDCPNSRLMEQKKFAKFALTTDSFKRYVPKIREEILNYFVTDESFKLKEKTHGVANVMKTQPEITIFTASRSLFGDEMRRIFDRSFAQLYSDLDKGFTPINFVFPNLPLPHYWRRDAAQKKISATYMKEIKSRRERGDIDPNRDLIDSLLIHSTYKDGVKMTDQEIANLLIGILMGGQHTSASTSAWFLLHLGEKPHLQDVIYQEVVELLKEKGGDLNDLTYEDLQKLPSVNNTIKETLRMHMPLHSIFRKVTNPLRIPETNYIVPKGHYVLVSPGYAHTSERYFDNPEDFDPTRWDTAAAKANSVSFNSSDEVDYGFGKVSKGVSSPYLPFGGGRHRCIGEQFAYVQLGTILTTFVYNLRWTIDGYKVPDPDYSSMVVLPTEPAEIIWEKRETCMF

[6] = system: Candida albicans; assay: In vitro antifungal activity against 40 strains of Candida albicans at pH 5.8; (percent of resistant species at 256 ug/mL)
Outline: (§3)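 Broth serial-dilution test in Sabouraud broth at pH 7.2 or 5.8, against 40 fresh clinical C. albicans isolates from hospitalized patients. Inocula were 10³/mL, pre-grown 18 h at 37 °C in Sabouraud dextrose broth. Compound from a DMSO/water stock was twofold-diluted over 0.25–256 µg/mL. Visible growth was read at 24 h, 37 °C.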

[7] = system: Candida albicans; assay: In vitro antifungal activity against 40 strains of Candida albicans at pH 7.2; (percent of resistant species at 256 ug/mL); outline: as §3
[8] = system: Candida albicans; assay: TIn vitro antifungal activity against 40 strains of Candida albicans at pH 5.8; (range is from 4 to 64); outline: as §1
[9] = system: Candida; assay: Tested In vitro for antifungal activity against Candida species. at pH 7.2; (range is from 1 to 32)
Outline: (§4)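 Liquid serial-dilution MIC against 3 freshly isolated clinical Candida strains (two C. glabrata, one C. krusei) in Sabouraud broth at pH 7.2 or 5.8. Inoculum was 10³/mL after 18 h pre-culture at 37 °C, read at 24 h, 37 °C. Range was 0.25–256 μg/mL. Endpoint was no visible growth versus a DMSO/water blank.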

[10] = system: Candida; assay: Tested in vitro for antifungal activity against Candida species. at pH 5.8 (range is from 8 to 256); outline: as §4
[11] = system: Candida; assay: Tested In vitro for antifungal activity against Candida species. at pH 7.2; outline: as §4
[12] = system: Candida; assay: Tested in vitro for antifungal activity against Candida species. at pH 5.8; outline: as §4
[13] = system: Candida albicans; assay: In vitro antifungal activity against 40 strains of Candida albicans at pH 7.2; outline: as §1
[14] = system: Candida albicans; assay: In vitro antifungal activity against 40 strains of Candida albicans at pH 5.8; (range is from 0.25 to 64); outline: as §1
[15] = system: Candida albicans; assay: In vitro antifungal activity against 40 strains of Candida albicans at pH 7.2; minimum inhibitory concentration (range is from 1 to 32); outline: as §1
[16] = system: Candida; assay: Tested In vitro for antifungal activity against Candida species. at pH 7.2; (range is from 2 to 32); outline: as §4
[17] = system: Candida; assay: Tested in vitro for antifungal activity against Candida species. at pH 5.8 (range is from 4 to 16); outline: as §4
[18] = system: Candida albicans; assay: IIn vitro antifungal activity against 40 strains of Candida albicans at pH 7.2; minimum inhibitory concentration (range is from 2 to 128); outline: as §1
[19] = system: Candida; assay: Tested in vitro for antifungal activity at pH 7.2 (percent of resistant species at 256 ug/mL)
Outline: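 Sabouraud broth serial-dilution test (0.25–256 µg/mL, 10³/mL inocula, 24 h at 37 °C), run at the stated pH on clinical isolates: 40 C. albicans and 3 Candida spp. (two C. glabrata, one C. krusei).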

[20] = system: Candida; assay: Tested In vitro for antifungal activity against Candida species. at pH 7.2; (range is from 8 to 256); outline: as §4
[21] = system: Candida; assay: Tested in vitro for antifungal activity against Candida species. at pH 5.8 (value ranges from 16 to 128); outline: as §4
[22] = system: Candida albicans; assay: In vitro antifungal activity against 40 strains of Candida albicans at pH 5.8; (range is from 4 to 64); outline: as §1
[23] = system: Candida albicans; assay: In vitro antifungal activity against 40 strains of Candida albicans at pH 5.8; value ranges from 256 to >256; outline: as §1
[24] = system: Candida albicans; assay: In vitro antifungal activity against 40 strains of Candida albicans at pH 5.8 (percent of resistant species at 256 ug/mL); outline: as §3
[25] = system: Candida albicans; assay: In vitro antifungal activity against 40 strains of Candida albicans at pH 7.2; value ranges from 128 to >256; outline: as §1
[26] = system: Candida; assay: Tested In vitro for antifungal activity against Candida species. at pH 7.2 (percent of resistant species at 256 ug/mL); outline: as §2
[27] = system: Candida albicans; assay: In vitro antifungal activity against Candida albicans (40 strains) at pH 7.2; (percent of resistant species at 256 ug/mL); outline: as §3

Row | SMILES | Resistance [2] | Resistance [3] | MIC [4] | MIC50 [4] | MIC90 [4] | Ratio [5] | Resistance [6] | Resistance [7] | MIC [11] | MIC50 [11] | MIC90 [11] | MIC [12] | MIC50 [12] | MIC90 [12] | MIC [13] | MIC50 [13] | MIC90 [13] | also measured
1 | N#Cc1ccc(-c2c[nH]cc2[C@H](c2ccc(Cl)cc2Cl)n2ccnc2)cc1 | 0% | 0% | 41.3 µg/mL (≈ 105 µM) | 8 µg/mL (≈ 20.3 µM) | 32 µg/mL (≈ 81.4 µM) | 6.3 | 0% | 0% | 32.4 µg/mL (≈ 82.4 µM) | 16 µg/mL (≈ 40.7 µM) | 64 µg/mL (≈ 163 µM) | 58 µg/mL (≈ 147 µM) | 64 µg/mL (≈ 163 µM) | 256 µg/mL (≈ 651 µM) | 13.2 µg/mL (≈ 33.6 µM) | 8 µg/mL (≈ 20.3 µM) | 32 µg/mL (≈ 81.4 µM) | Range [1]: 64 µg/mL; Range [8]: 64 µg/mL; Range [9]: 32 µg/mL; Range [10]: 256 µg/mL
2 | Clc1ccc([C@H](c2c[nH]cc2-c2ccc(-n3cccc3)cc2)n2ccnc2)c(Cl)c1 | 0% | 0% | 3.95 µg/mL (≈ 9.12 µM) | 2 µg/mL (≈ 4.62 µM) | 4 µg/mL (≈ 9.23 µM) | 0.72 | 0% | 0% | 14.1 µg/mL (≈ 32.6 µM) | 4 µg/mL (≈ 9.23 µM) | 32 µg/mL (≈ 73.8 µM) | 9.3 µg/mL (≈ 21.5 µM) | 8 µg/mL (≈ 18.5 µM) | 16 µg/mL (≈ 36.9 µM) | 4.4 µg/mL (≈ 10.2 µM) | 2 µg/mL (≈ 4.62 µM) | 4 µg/mL (≈ 9.23 µM) | Range [14]: 64 µg/mL; Range [15]: 32 µg/mL; Range [16]: 32 µg/mL; Range [17]: 16 µg/mL
3 | Clc1ccc([C@H](c2c[nH]cc2-c2ccc(-c3ccccc3)cc2)n2ccnc2)c(Cl)c1 |  |  | 10.1 µg/mL (≈ 22.6 µM) | 8 µg/mL (≈ 18 µM) | 8 µg/mL (≈ 18 µM) | 5.6 | 0% | 0% | 90.6 µg/mL (≈ 204 µM) | 8 µg/mL (≈ 18 µM) | 256 µg/mL (≈ 576 µM) | 53.3 µg/mL (≈ 120 µM) | 16 µg/mL (≈ 36 µM) | 128 µg/mL (≈ 288 µM) | 14.9 µg/mL (≈ 33.5 µM) | 8 µg/mL (≈ 18 µM) | 8 µg/mL (≈ 18 µM) | Range [18]: 128 µg/mL; % R [3]: 0%; Resistance [19]: 0%; Range [20]: 256 µg/mL; Range [21]: 128 µg/mL; Range [22]: 64 µg/mL
4 | CC(C)(C)c1ccc(-c2c[nH]cc2[C@@H](c2ccc(Cl)cc2Cl)n2ccnc2)cc1 |  | 100% | 256 µg/mL (≈ 603 µM) | > 256 µg/mL | > 256 µg/mL | 47 |  |  |  | > 256 µg/mL | > 256 µg/mL |  | > 256 µg/mL | > 256 µg/mL | 165 µg/mL (≈ 388 µM) | > 256 µg/mL | > 256 µg/mL | Range [23]: >256 µg/mL; Resistance [24]: 97%; Range [25]: >256 µg/mL; Resistance [26]: 100%; Range [11]: >256 µg/mL; Range [12]: >256 µg/mL; Resistance [27]: 80%
